pIC50: −log10 of the molar value.
Columns and labels:
[1] = system: K562; experiment: Cytotoxicity against human K-562 assessed as growth inhibition at 10 uM by NCI protocol relative to control; type: functional; conditions: read-out: GI
In short: (§1)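 Run by NCI as a single-dose screen at 10 μM across the sixty-cell-line panel, which covers nine human tumour tissue types. The read-out is percent growth inhibition of treated cells relative to untreated cells.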

[2] = system: NCI/ADR-RES; experiment: Cytotoxicity against human NCl/ADR-RES assessed as growth inhibition at 10 uM by NCI protocol relative to control; type: functional; conditions: read-out: GI; in short: as §1
[3] = system: SN12C; experiment: Cytotoxicity against human SN12C assessed as growth inhibition at 10 uM by NCI protocol relative to control; type: functional; conditions: read-out: GI
In short: (§2)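 Run by the NCI under its standard protocol: one dose of 10 μM against a sixty-line panel from nine human tumour tissues. Result given as percent growth inhibition of treated cells relative to untreated cells.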

[4] = system: TK-10; experiment: Cytotoxicity against human TK-10 assessed as growth inhibition at 10 uM by NCI protocol relative to control; type: functional; conditions: read-out: GI; in short: as §2
[5] = system: ACHN; experiment: Cytotoxicity against human ACHN assessed as growth inhibition at 10 uM by NCI protocol relative to control; type: functional; conditions: read-out: GI; in short: as §1
[6] = system: Hs-578T; experiment: Cytotoxicity against human HS 578T assessed as growth inhibition at 10 uM by NCI protocol relative to control; type: functional; conditions: read-out: GI; in short: as §1
[7] = system: T47D; experiment: Cytotoxicity against human T-47D assessed as growth inhibition at 10 uM by NCI protocol relative to control; type: functional; conditions: read-out: GI; in short: as §2
[8] = system: MDA-MB-231; experiment: Cytotoxicity against human MDA-MB-231 assessed as growth inhibition at 10 uM by NCI protocol relative to control; type: functional; conditions: read-out: GI; in short: as §1
[9] = system: PC-3; experiment: Cytotoxicity against human PC3 assessed as growth inhibition at 10 uM by NCI protocol relative to control; type: functional; conditions: read-out: GI; in short: as §1
[10] = system: UACC-257; experiment: Cytotoxicity against human UACC-257 assessed as growth inhibition at 10 uM by NCI protocol relative to control; type: functional; conditions: read-out: GI; in short: as §2
[11] = system: RPMI-8226; experiment: Cytotoxicity against human RPMI-8226 assessed as growth inhibition at 10 uM by NCI protocol relative to control; type: functional; conditions: read-out: GI; in short: as §1
[12] = system: Malme-3M; experiment: Cytotoxicity against human MALME-3M assessed as growth inhibition at 10 uM by NCI protocol relative to control; type: functional; conditions: read-out: GI; in short: as §1
[13] = system: LOX IMVI; experiment: Cytotoxicity against human LOX IMVI assessed as growth inhibition at 10 uM by NCI protocol relative to control; type: functional; conditions: read-out: GI; in short: as §1
[14] = system: NCI-H460; experiment: Cytotoxicity against human NCI-H460 assessed as growth inhibition at 10 uM by NCI protocol relative to control; type: functional; conditions: read-out: GI; in short: as §1
[15] = system: CCRF-CEM; experiment: Cytotoxicity against human CCRF-CEM assessed as growth inhibition at 10 uM by NCI protocol relative to control; type: functional; conditions: read-out: GI; in short: as §1
[16] = system: T47D; experiment: Induction of apoptosis in human T47D cells assessed as total apoptotic cells after 24 hrs by Annexin V-FITC/propidium iodide staining based flow cytometric analysis (reference value: 2.61 %); type: functional
[17] = system: T47D; experiment: Induction of cell cycle arrest in human T47D cells assessed as increase in accumulation at pre G1 phase after 24 hrs by propidium iodide/Annexin V staining based FACScan flow cytometry(reference value: 2.61%); type: functional
[18] = system: T47D; experiment: Induction of apoptosis in human T47D cells assessed as necrotic cells after 24 hrs by Annexin V-FITC/propidium iodide staining based flow cytometric analysis (reference value: 1.74%); type: functional
[19] = system: HOP-62; experiment: Cytotoxicity against human HOP-62 assessed as growth inhibition at 10 uM by NCI protocol relative to control; type: functional; conditions: read-out: GI; in short: as §1
[20] = system: T47D; experiment: Induction of apoptosis in human T47D cells assessed as early apoptotic cells after 24 hrs by Annexin V-FITC/propidium iodide staining based flow cytometric analysis (reference value: 0.66 %); type: functional
[21] = system: T47D; experiment: Induction of cell cycle arrest in human T47D cells assessed as increase in accumulation at G2/M phase after 24 hrs by propidium iodide/Annexin V staining based FACScan flow cytometry(reference value: 12.79%); type: functional
[22] = system: T47D; experiment: Induction of apoptosis in human T47D cells assessed as late apoptotic cells after 24 hrs by Annexin V-FITC/propidium iodide staining based flow cytometric analysis (reference value: 0.21 %); type: functional
[23] = system: T47D; experiment: Induction of cell cycle arrest in human T47D cells assessed as increase in accumulation at S phase after 24 hrs by propidium iodide/Annexin V staining based FACScan flow cytometry(reference value: 34.62%); type: functional
[24] = system: MCF10; experiment: Cytotoxicity against human MCF10 cells assessed as reduction in cell viability after 3 hrs by MTT assay; conditions: MCF10, 3 h
[25] = system: T47D; experiment: Induction of cell cycle arrest in human T47D cells assessed as increase in accumulation at G0/G1 phase after 24 hrs by propidium iodide/Annexin V staining based FACScan flow cytometry(reference value: 52.59%); type: functional

Compound	inhibition of growth at 10 µM [1]	inhibition of growth at 10 µM [2]	inhibition of growth at 10 µM [3]	inhibition of growth at 10 µM [4]	inhibition of growth at 10 µM [5]	inhibition of growth at 10 µM [6]	inhibition of growth at 10 µM [7]	inhibition of growth at 10 µM [8]	inhibition of growth at 10 µM [9]	inhibition of growth at 10 µM [10]	inhibition of growth at 10 µM [11]	inhibition of growth at 10 µM [12]	inhibition of growth at 10 µM [13]	inhibition of growth at 10 µM [14]	inhibition of growth at 10 µM [15]	inhibition of growth at 10 µM [19]	further results
Cc1ccc(-c2csc(NC(=O)CN3CCN(c4cc(=O)[nH]c5ccc(F)cc45)CC3)n2)cc1	42.4%	38.4%	45.1%	46.3%	44.1%	41.4%	74.3%	19%	55.9%	37.5%	51.1%	43.5%	23.9%	21.4%	47%	–	–
O=C(CN1CCN(c2cc(=O)n(-c3ccccc3)c3ccccc23)CC1)Nc1nc(-c2ccc(Cl)cc2)cs1	75.8%	45.1%	25.9%	37.6%	44.9%	–	75.7%	25.3%	65%	72%	63.3%	44.9%	41.6%	45.2%	49.3%	34.2%	Activity [16]: 25.12%; Activity [17]: 25.12%; Activity [18]: 9.85%; Activity [20]: 4.06%; Activity [21]: 4.95%; Activity [22]: 11.21%; Activity [23]: 49.36%; pIC50 [24]: 4.19; Activity [25]: 45.69%
O=C(CN1CCN(c2cc(=O)n(-c3ccccc3)c3ccccc23)CC1)Nc1nc(-c2ccccc2)cs1	77.6%	37.3%	17.9%	–	36.2%	17.1%	83.4%	37.5%	67.5%	51.5%	53.8%	30.3%	50.5%	67.8%	60.4%	33.5%	–
O=C(CN1CCN(c2cc(=O)[nH]c3ccc(F)cc23)CC1)Nc1nc(-c2ccc(Cl)cc2)cs1	44.8%	41.9%	36.2%	34.3%	38.5%	33.5%	73.2%	16.6%	45.1%	31.3%	38.3%	43.3%	21.8%	18.1%	33.3%	–	–

— ChEMBL document CHEMBL4819122, “Novel 4-(piperazin-1-yl)quinolin-2(1H)-one bearing thiazoles with antiproliferative activity through VEGFR-2-TK inhibition” (Bioorg Med Chem, 2021)
